Data: PMC2939729 (Cancer cell, 2010)

How the values were obtained:
MEK5 = target: T1, MEK5 (Homo sapiens, UniProt Q13163); assay: KiNativ profiling in HeLa cell lysates; assay type: binding; details: at up to 50 μM
T1 sequence (Q13163 1-448): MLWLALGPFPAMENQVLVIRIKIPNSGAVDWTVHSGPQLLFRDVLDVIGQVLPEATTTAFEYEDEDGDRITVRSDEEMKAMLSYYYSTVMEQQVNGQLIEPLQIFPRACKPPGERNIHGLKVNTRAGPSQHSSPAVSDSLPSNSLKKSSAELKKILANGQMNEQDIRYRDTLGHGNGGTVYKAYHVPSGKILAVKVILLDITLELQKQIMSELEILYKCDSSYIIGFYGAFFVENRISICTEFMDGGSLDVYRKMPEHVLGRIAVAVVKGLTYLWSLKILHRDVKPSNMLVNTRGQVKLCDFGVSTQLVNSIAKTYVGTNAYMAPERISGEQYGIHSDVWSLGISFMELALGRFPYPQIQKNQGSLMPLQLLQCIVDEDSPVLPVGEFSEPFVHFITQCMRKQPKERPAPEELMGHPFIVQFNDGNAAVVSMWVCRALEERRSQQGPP
Summary of the method: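 HeLa lysates (5 mg/mL total protein) were preincubated 15 min with test compound at 50, 10, 2, 0.8 or 0 μM. ATP or ADP acylphosphate probe was then added (5 μM final) for 10 min, and the reaction was stopped with urea and processed for MS. Each kinase signal came from up to four fragment ions of its peptide-probe conjugate. % inhibition was taken against untreated lysate, with duplicate reactions.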

[1] = mouse, in vivo, ip, 50 mg/kg
p21 expression = p21 expression in MEF cells, western blot; assay type: cell-based; details: 5 μM, 16 hours
Summary of the method: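 Pml+/+ and Pml−/− MEFs were treated with or without test compound (5 μM) for 16 hr. Lysates were western-blotted with anti-p21 antibody. p21 was quantified by densitometry, normalised to GAPDH, and expressed relative to untreated Pml+/+ cells (set to 1). n = 5; Student's t test.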

CCOc1cc(N2CCC(O)CC2)ccc1Nc1ncc2c(n1)N(C)c1ccccc1C(=O)N2C [XMD8-92]
inhibition of MEK5 (MEK5): not significantly inhibited
tolerability [1]: well tolerated
p21 expression (p21 expression; Pml+/+ MEF cells): significantly induced
induction of p21 in PML null cells (p21 expression; Pml-/- MEF cells): substantially reduced
